# ChEMBL document CHEMBL1122490, “Aporphines. 48. Enantioselectivity of (R)-(-)- and (S)-(+)-N-n-propylnorapomorphine on dopamine receptors” (J Med Chem, 1983)
# Assays:
# Rattus norvegicus [1] = organism: Rattus norvegicus; experiment: Percent control of stimulation of cAMP production in rat striatal homogenate at 50 micro M concentration; assay type: functional
# In short: (§1)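 Rat corpus striatum homogenates were incubated with excess ATP and theophylline to inhibit phosphodiesterase. cAMP formed per 2.5-min assay above the basal (no agonist) level was measured by protein-binding assay. Results are given as mean pmol ± SEM, and as percent of the blank control, with 5–12 replicates per concentration.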
# Rattus norvegicus [2] = organism: Rattus norvegicus; experiment: Stimulation of cAMP production in homogenates of corpus striatum from rat brain, at a concentration of 50 uM.; assay type: functional, organism-based; in short: as §1
# Rattus norvegicus [3] = experiment: Stereotypic behavior of male Sprague-Dawley rats, after a sc administration of 5 dose(mg/kg); assay type: functional
# In short: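 Male Sprague-Dawley rats (175–200 g), group-housed with free food and water, 12-h light cycle. Drug freshly dissolved in ice-cold 1 mM citric acid/0.9% saline (1:4, v/v), given sc; vehicle injected as placebo. Stereotypy rated 0–3 by experienced observer from 30-s observations every 10 min over 60 min (maximum 18). Four to six rats per dose; means ± SEM.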
smiles,measurement,setting,value
NCCc1ccc(O)c(O)c1,Control,Rattus norvegicus [1],217%
same,cAMP production,Rattus norvegicus [2],5.39 N
CCCN1CCc2cccc3c2[C@@H]1Cc1ccc(O)c(O)c1-3.CCCN1CCc2cccc3c2[C@H]1Cc1ccc(O)c(O)c1-3 (racemic; (+)),Stereotypy score,Rattus norvegicus [3],17.2
CCCN1CCc2cccc3c2[C@@H]1Cc1ccc(O)c(O)c1-3.CCCN1CCc2cccc3c2[C@H]1Cc1ccc(O)c(O)c1-3 (racemic; (-)),Stereotypy score,Rattus norvegicus [3],18
CCCN1CCc2cccc3c2[C@@H]1Cc1ccc(O)c(O)c1-3.CN1CCc2cccc3c2[C@H]1Cc1ccc(O)c(O)c1-3 (stereo in doubt; (+)),Stereotypy score,Rattus norvegicus [3],17.5
CCCN1CCc2cccc3c2[C@@H]1Cc1ccc(O)c(O)c1-3.CN1CCc2cccc3c2[C@H]1Cc1ccc(O)c(O)c1-3 (stereo in doubt; (-)),Stereotypy score,Rattus norvegicus [3],17.7
CN1CCc2cccc3c2[C@H]1Cc1ccc(O)c(O)c1-3 [APOMORPHINE],Stereotypy score,Rattus norvegicus [3],18
